# Data from ChEMBL document CHEMBL1833877, “Antinociceptive properties of bergenin” (J Nat Prod, 2011).
# Active and inactive are the calls of the source.
# Assays:
# [1] = system: Mus musculus; test: Antinociceptive activity against Freund's complete adjuvant-induced paw inflammation in mouse assessed as reduction in paw edema at 100 mg/kg, ip administered 40 mins before CFA challenge measured after 6 hrs; format: functional, organism-based; parameters: dose 100 mg/kg
# Procedure, shortened: (§1)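 CFA (20 μL, 1 mg/mL heat-killed M. tuberculosis) was injected sc into the right hind plantar surface. Treatment was ip in 2% DMSO/saline 40 min before. Paw volume was read by plethysmometer before and after CFA, and edema taken as the volume difference (mm3/paw). n = 6 mice/group, means ± SEM, two-way ANOVA with Bonferroni.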
# [2] = system: Mus musculus; test: Inhibition of IL1-beta production in Freund's complete adjuvant-induced mouse at 50 mg/kg, ip administered 40 mins before CFA challenge measured after 2 hrs by ELISA; format: functional, organism-based; parameters: dose 50 mg/kg
# Procedure, shortened: (§2)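 CFA was given intraplantar, with ip dosing (2% DMSO/saline vehicle) 40 min earlier. At 2 h, paw skin was taken under terminal halothane anesthesia. Tissue was extracted (100 mg/mL PBS with 0.4 M NaCl, 0.05% Tween 20 and protease inhibitors) and centrifuged at 3000g for 10 min. Supernatant was assayed by mouse ELISA, in pg/mL. n = 6/group.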
# [3] = system: Mus musculus; test: Antinociceptive activity against Freund's complete adjuvant-induced paw inflammation in mouse assessed as reduction in paw edema at 50 mg/kg, ip administered 40 mins before CFA challenge measured after 6 hrs; format: functional, organism-based; parameters: dose 50 mg/kg; procedure, shortened: as §1
# [4] = system: Mus musculus; test: Antinociceptive activity against Freund's complete adjuvant-induced paw inflammation in mouse assessed as reduction in paw edema at 100 mg/kg, ip administered 40 mins before CFA challenge measured after 4 hrs; format: functional, organism-based; parameters: dose 100 mg/kg; procedure, shortened: as §1
# [5] = system: Mus musculus; test: Inhibition of IL1-beta production in Freund's complete adjuvant-induced mouse at 100 mg/kg, ip administered 40 mins before CFA challenge measured after 2 hrs by ELISA; format: functional, organism-based; parameters: dose 100 mg/kg; procedure, shortened: as §2
# [6] = system: Mus musculus; test: Toxicity in mouse assessed as gastric ulcer at 50 mg/kg, ip for seven consecutive days relative to control; format: organism-based, Stomach; parameters: dose 50 mg/kg, route intraperitoneal; details: in vivo
# Procedure, shortened: (§3)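 After 7 daily ip doses, stomachs were cryosectioned at 3 μm and stained with H&E. Sections were scored blind 0–4 for inflammatory infiltrate, edema, epithelial loss and necrosis. Ten fields (40×) were read per section, means ± SEM.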
# [7] = system: Mus musculus; test: Antinociceptive activity against formalin-induced pain in mouse assessed as paw licking during late phase (10 to 60 mins) at 50 mg/kg, ip administered 40 mins before formalin challenge; format: functional, organism-based; parameters: dose 50 mg/kg
# Procedure, shortened: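 Mice were acclimated 30 min in an observation chamber, then given 20 μL of 2.5% formalin sc into the dorsal hind paw. Dosing was ip (2% DMSO/saline vehicle) 40 min beforehand. Time spent licking the injected paw was scored over 0–10 min and 10–60 min. n = 6/group, means ± SEM, ANOVA with Tukey.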
# [8] = system: Mus musculus; test: Antinociceptive activity against Freund's complete adjuvant-induced paw inflammation in mouse assessed as reduction in mechanical hyperalgesia at 50 mg/kg, ip administered 40 mins before CFA challenge measured after 2 to 6 hrs; format: functional, organism-based; parameters: dose 50 mg/kg
# Procedure, shortened: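 Mice, lightly halothane-anesthetized, got 20 μL complete Freund's adjuvant (1 mg/mL heat-killed M. tuberculosis in paraffin oil/mannide monooleate) sc into the right hind plantar surface. Treatment was ip in 2% DMSO/saline 40 min before CFA. Mechanical threshold was read with von Frey filaments by the up-down method at 2, 4 and 6 h. n = 6 mice/group, means ± SEM, two-way ANOVA with Bonferroni.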
# [9] = system: Mus musculus; test: Toxicity in mouse assessed as edema in gastric mucosa at 100 mg/kg, ip for seven consecutive days relative to control; format: organism-based; parameters: dose 100 mg/kg, route intraperitoneal; details: in vivo; procedure, shortened: as §3
# [10] = system: Mus musculus; test: Toxicity in mouse assessed as inflammatory cell infiltrate in gastric mucosa at 50 mg/kg, ip for seven consecutive days relative to control; format: organism-based; parameters: dose 50 mg/kg, route intraperitoneal; details: in vivo; procedure, shortened: as §3
# [11] = system: Mus musculus; test: Toxicity in mouse assessed as edema in gastric mucosa at 50 mg/kg, ip for seven consecutive days relative to control; format: organism-based; parameters: dose 50 mg/kg, route intraperitoneal; details: in vivo; procedure, shortened: as §3
# [12] = system: Mus musculus; test: Antinociceptive activity against Freund's complete adjuvant-induced paw inflammation in mouse assessed as reduction in paw edema at 100 mg/kg, ip administered 40 mins before CFA challenge measured after 2 hrs; format: functional, organism-based; parameters: dose 100 mg/kg; procedure, shortened: as §1
# [13] = system: Mus musculus; test: Toxicity in mouse assessed as reduction in corporal mass at 50 mg/kg, ip for seven consecutive days relative to control; format: organism-based; parameters: dose 50 mg/kg, route intraperitoneal; details: in vivo
# Procedure, shortened: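 Male mice (22–28 g) weighed and dosed once daily ip for seven consecutive days with test agent or vehicle (2% DMSO in saline). Body mass, general appearance and toxic signs followed and compared with vehicle-treated mice. Data are means ± SEM, 6–9 animals per group.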
# [14] = system: Mus musculus; test: Toxicity in mouse assessed as inflammatory cell infiltrate in gastric mucosa at 100 mg/kg, ip for seven consecutive days relative to control; format: organism-based; parameters: dose 100 mg/kg, route intraperitoneal; details: in vivo; procedure, shortened: as §3
# [15] = system: Mus musculus; test: Toxicity in mouse assessed as liver function measuring serum AST level at 50 mg/kg, ip for seven consecutive days relative to control; format: organism-based; parameters: dose 50 mg/kg, route intraperitoneal; details: in vivo
# Procedure, shortened: (§4)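 Mice were weighed and dosed ip once daily for 7 consecutive days, vehicle controls alongside, and monitored for toxic signs and general appearance. At the end, retro-orbital blood was taken under light anesthesia for leukocyte counts. Serum, from blood centrifuged at 2500 rpm for 15 min without anticoagulant, was used for ALT and AST.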
# [16] = system: Mus musculus; test: Antinociceptive activity against Freund's complete adjuvant-induced paw inflammation in mouse assessed as reduction in paw edema at 50 mg/kg, ip administered 40 mins before CFA challenge measured after 4 hrs; format: functional, organism-based; parameters: dose 50 mg/kg; procedure, shortened: as §1
# [17] = system: Mus musculus; test: Toxicity in mouse assessed as liver function measuring serum ALT level at 100 mg/kg, ip for seven consecutive days relative to control; format: organism-based; parameters: dose 100 mg/kg, route intraperitoneal; details: in vivo; procedure, shortened: as §4
# [18] = system: Mus musculus; test: Toxicity in mouse assessed as change in general appearance at 50 mg/kg, ip for seven consecutive days relative to control; format: organism-based; parameters: dose 50 mg/kg, route intraperitoneal; details: in vivo; procedure, shortened: as §4
# [19] = system: Mus musculus; test: Inhibition of TNF-alpha production in Freund's complete adjuvant-induced mouse at 100 mg/kg, ip administered 40 mins before CFA challenge measured after 2 hrs by ELISA; format: functional, organism-based; parameters: dose 100 mg/kg; procedure, shortened: as §2
# [20] = system: Mus musculus; test: Toxicity in mouse assessed as gastric inflammation at 100 mg/kg, ip for seven consecutive days relative to control; format: organism-based, Stomach; parameters: dose 100 mg/kg, route intraperitoneal; details: in vivo; procedure, shortened: as §3
# [21] = system: Mus musculus; test: Toxicity in mouse assessed as change in general appearance at 100 mg/kg, ip for seven consecutive days relative to control; format: organism-based; parameters: dose 100 mg/kg, route intraperitoneal; details: in vivo; procedure, shortened: as §4
# [22] = system: Mus musculus; test: Toxicity in mouse assessed as necrosis in gastric mucosa at 100 mg/kg, ip for seven consecutive days relative to control; format: organism-based; parameters: dose 100 mg/kg, route intraperitoneal; details: in vivo; procedure, shortened: as §3
# [23] = system: Mus musculus; test: Toxicity in mouse assessed as renal function measuring serum urea level at 50 mg/kg, ip for seven consecutive days relative to control; format: organism-based; parameters: dose 50 mg/kg, route intraperitoneal; details: in vivo
# Procedure, shortened: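 Once-daily ip dosing for seven consecutive days in male mice (22–28 g), with vehicle (2% DMSO in saline) as control. At the end of treatment, blood taken from the retro-orbital plexus under light anesthesia. Serum obtained without anticoagulant by centrifugation at 2500 rpm for 15 min, then assayed biochemically for urea and creatinine. Means ± SEM, 6–9 animals per group.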
structure (smiles),measurement,setting,value
COc1c(O)cc2c(c1O)[C@@H]1O[C@H](CO)[C@@H](O)[C@H](O)[C@H]1OC2=O [BERGENIN],Activity,[1],inactive
same,inhibition,[2],Active
same,Activity,[3],inactive
same,Activity,[4],Active
same,inhibition,[5],Active
same,Activity,[6],Non-toxic
same,Activity,[7],Active
same,Activity,[8],Active
same,Activity,[9],Non-toxic
same,Activity,[10],Non-toxic
same,Activity,[11],Non-toxic
same,Activity,[12],Active
same,Activity,[13],Non-toxic
same,Activity,[14],Non-toxic
same,Activity,[15],Non-toxic
same,Activity,[16],Active
same,Activity,[17],Non-toxic
same,Activity,[18],Non-toxic
same,inhibition,[19],Active
same,Activity,[20],Non-toxic
same,Activity,[21],Non-toxic
same,Activity,[22],Non-toxic
same,Activity,[23],Non-toxic
